Results on 13 compounds are retold here after ChEMBL document CHEMBL1212813, “alpha-Amino-3-hydroxy-5-methyl-4-isoxazolepropionic acid (AMPA) antagonists: from bench to bedside” (J Med Chem, 2010).

The nature of data set [1]: Displacement of [3H]kainate from kainate receptor in rat cortical membrane. It is filed as cell membranes. Background: In a radioligand displacement assay an active substance lowers the binding of a labelled ligand.
A short description of data set [2]: Displacement of [3H]AMPA from AMPA receptor in rat cortical membrane in presence of cyclothiazide. It is filed as cell membranes.
Data set [3] concerns Mus musculus. Kind of data set: Anticonvulsant activity in ip dosed mouse assessed as inhibition of MES-induced tonic seizures. It is filed as functional.
Data set [4] can be described thus: Displacement of [3H]AMPA from AMPA receptor in rat cortical membrane. It is filed as cell membranes.
In data set [5] the target is Glutamate NMDA receptor. Kind of data set: Inhibition of NMDA receptor glutamate site from rat cortical membrane.
Data set [6] has as its target Glutamate NMDA receptor. Kind of data set: Inhibition of NMDA receptor glycine site from rat cortical membrane.
Data set [7] in a line: Solubility of the compound at pH 7.4. The conditions noted are these: buffer. It is filed as physicochemical.
Data set [8] concerns Rattus norvegicus. Put plainly: Anticonvulsant activity in po dosed rat assessed as inhibition of MES-induced tonic seizures. It is filed as functional.
Data set [9] has as its target Glutamate NMDA receptor. Put plainly: Displacement of [3H](E)-3-(2-carboxy-2-phenylvinyl)-4,6-dichloro-1H-indole-2-carboxylic acid from NMDA receptor glutamate site from rat cortical membrane.
The subject of data set [10] is Mus musculus. Put plainly: Anticonvulsant activity in po dosed mouse assessed as inhibition of MES-induced tonic seizures. It is filed as functional. In a few lines:
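Mice were dosed orally 2 h before maximal electroshock. The read-out was protection from tonic convulsions, and an ED50 was derived.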

Converted amounts (≈) assume the structure as drawn.

As usually defined, the IC50 is the concentration that inhibits the measured activity by half. For orientation: ED50 means the midpoint of the dose-response relation. `CN(C)S(=O)(=O)c1cc2c(N=O)c(O)[nH]c2c2c1CCCC2`: the figures for the IC50 in [1] and in [2] were 81000 nM and 150 nM, respectively. Besides, the ED50 in data set [3] was 30 mg/kg.

As to `CS(=O)(=O)Nn1c(=O)[nH]c2cc(Cl)ccc2c1=O`, in data set [3], the ED50 was determined as 40 mg/kg. One may read the Ki as a dissociation constant, usually derived from enzyme kinetics or from competition with a known ligand. Lower therefore signals tighter binding. Compound `O=[N+]([O-])c1ccc2nc(O)c(O)nc2c1` yielded an inhibition constant (Ki) in data set [4] of 2000 nM. This lies in the single-digit micromolar range. Consider `Oc1nc2ccc(-n3ccnc3)cc2nc1O`, for which the Ki in data set [4] is 1600 nM. Still for that read-out and setting: for `Oc1nc2ccccc2nc1O` the value was more than 100000 nM; for `N#Cc1ccc2nc(O)c(O)nc2c1`, 5000 nM. Regarding `Oc1nc2cc(-n3ccnc3)c(-n3ccnc3)cc2nc1O`, the Ki in [4] was 820 nM. `O=P(O)(O)CNCc1cc(Br)cc2nc(O)c(O)nc12` came in with a concentration for half-maximal inhibition (IC50) in data set [4] of 2400 nM. As a reminder, the solubility is the concentration that dissolves in the medium under given conditions. Low readings indicate little dissolved substance, high ones much dissolved substance. With `O=c1[nH]c2cc([N+](=O)[O-])cc(CNCP(=O)(O)O)c2[nH]c1=O`, the IC50 in [4] stood at 290 nM; in data set [1] it was 4200 nM; in [5], 490 nM; in data set [6], 1160 nM. The same compound displayed a solubility in [7] of 6600 µg/mL (≈ 20 mM). In addition, in [8], the ED50 turned out to be 5 mg/kg. On to `C[C@H](NCc1cc([N+](=O)[O-])cc2nc(O)c(O)nc12)P(=O)(O)O`, for which the values for the IC50 in data set [4] and in data set [9] were 170 nM and 32 nM, respectively. With `N#Cc1cc2c(cc1[N+](=O)[O-])=NC(=O)C(=O)N=2`, the IC50 in data set [4] came to 300 nM; in data set [1], 1500 nM; in data set [6] it was 14000 nM. As to `CCC1(C)CC(=O)NC(=O)C1` [BEMEGRIDE], the ED50 in data set [10] came out at 23.9 mg/kg. The same measure, in the same setting: as for `CN1CCc2cc3c(cc2[C@H]1[C@@H]1OC(=O)c2c1ccc1c2OCO1)OCO3` [BICUCULLINE], the figure is 14.6 mg/kg.
